From ChEMBL document CHEMBL1811802, “Synthesis and significant cytostatic activity of 7-hetaryl-7-deazaadenosines” (J Med Chem, 2011)

Experiments:
[1] = Inhibition of RNA polymerase 2 in human HeLaScribe nuclear extracts after 1 hr; settings: read-out: IC50
Summary of the method: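 HeLaScribe nuclear extract transcription with CMV(+) template DNA, 3 mM MgCl2, 400 μM CTP/GTP/UTP, 25 μM [33P]ATP. Inhibitor preincubated 5 min at 30 °C, then 1 h at 30 °C. Products run on 6% urea–polyacrylamide gel; full-length transcript quantified; IC50 is 50% product decrease.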

K562 [2] = assay: Cytotoxicity against human K562 cells after 3 days by MTT assay; assay type: functional, cell-based; settings: K562, 72 h
K562 [3] = assay: Cytotoxicity against human paclitaxel resistant K562 cells after 3 days by MTT assay; assay type: functional, cell-based; settings: K562, 72 h
BV-173 = assay: Cytotoxicity against human BV173 cells after 3 days by MTT assay; assay type: functional, cell-based; settings: BV-173, 72 h
[4] = Cytotoxicity against human CEM-DNR-bulk cells after 3 days by MTT assay; assay type: functional, cell-based; settings: 72 h
L1210 = assay: Cytotoxicity against mouse L1210 cells after 3 days by MTT assay; assay type: functional, cell-based; settings: L1210, 72 h
EL4 = assay: Cytotoxicity against mouse EL4 cells after 3 days by MTT assay; assay type: functional, cell-based; settings: EL4, 72 h
MCF7 = assay: Cytotoxicity against human MCF7 cells after 3 days by MTT assay; assay type: functional, cell-based; settings: MCF7, 72 h
BT-549 [5] = assay: Cytotoxicity against human BT549 cells after 3 days by MTT assay; assay type: functional, cell-based; settings: BT-549, 72 h
MDA-MB-231 = assay: Cytotoxicity against human MDA-MB-231 cells after 3 days by MTT assay; assay type: functional, cell-based; settings: MDA-MB-231, 72 h
SK-N-AS = assay: Cytotoxicity against human SK-N-AS cells after 3 days by MTT assay; assay type: functional, cell-based; settings: 72 h
[6] = Cytotoxicity against human U87MG cells after 3 days by MTT assay; assay type: functional, cell-based, U-87MG ATCC; settings: U-87 MG, 72 h
C6 = assay: Cytotoxicity against rat C6 cells after 3 days by MTT assay; assay type: functional, cell-based; settings: C6, 72 h
HT-29 = assay: Cytotoxicity against human HT-29 cells after 3 days by MTT assay; assay type: functional, cell-based; settings: HT-29, 72 h
HCT-116 [7] = assay: Cytotoxicity against human HCT116 cells after 3 days by MTT assay; assay type: functional, cell-based; settings: HCT-116, 72 h
CT26 = assay: Cytotoxicity against mouse CT26 cells after 3 days by MTT assay; assay type: functional, cell-based; settings: CT26, 72 h
PC-3 [8] = assay: Cytotoxicity against human PC3 cells after 3 days by MTT assay; assay type: functional, cell-based; settings: PC-3, 72 h
LNCaP = assay: Cytotoxicity against human LNCAP cells after 3 days by MTT assay; assay type: functional, cell-based; settings: 72 h
[9] = Cytotoxicity against human NCI-H146 cells after 3 days by MTT assay; assay type: functional, cell-based; settings: NCI-H146, 72 h
[10] = Cytotoxicity against human MES-SA cells after 3 days by MTT assay; assay type: functional, cell-based; settings: 72 h
HeLa = assay: Cytotoxicity against human HeLa cells after 3 days by MTT assay; assay type: functional, cell-based; settings: 72 h
SK-OV-3 = assay: Cytotoxicity against human SKOV3 cells after 3 days by MTT assay; assay type: functional, cell-based; settings: SK-OV-3, 72 h
SK-MEL-2 = assay: Cytotoxicity against human SK-MEL-2 cells after 3 days by MTT assay; assay type: functional, cell-based; settings: SK-MEL-2, 72 h
HPAC = assay: Cytotoxicity against human HPAC cells after 3 days by MTT assay; assay type: functional, cell-based; settings: 72 h
[11] = Cytotoxicity against mouse P388D1 cells after 3 days by MTT assay; assay type: functional, cell-based; settings: P388D1, 72 h
BJ = assay: Cytotoxicity against human BJ cells after 3 days by MTT assay; assay type: cell-based; settings: 72 h
DU-145 [12] = assay: Metabolic stability in human DU145 cells assessed as nucleoside formation per million of cells at 10 uM after 6 hrs by LC/MS/MS analysis; assay type: ADME, cell-based; settings: du-145, 6 h
Summary of the method: (§1)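 Du145 seeded at 60% confluence in MEM/10% FBS; next day exposed to 10 μM compound for 6 or 24 h. Cells trypsinized, extracted in 70% MeOH, dried, resuspended in 1 mM ammonium phosphate pH 8.5. Nucleoside, NMP and NTP quantified by ion-pairing (dimethylhexylamine) LC/MS/MS against untreated-cell-extract standard curves; pmol per million cells.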

DU-145 [13] = assay: Metabolic stability in human DU145 cells assessed as sodium ((2R,3S,4R,5R)-5-(4-amino-7H-pyrrolo[2,3-d]pyrimidin-7-yl)-3,4-dihydroxytetrahydrofuran-2-yl)methyl hydrogenphosphate-NMP formation per million of cells at 10 uM after 6 hrs by LC/MS/MS analysis; assay type: ADME, cell-based; settings: du-145, 6 h; summary of the method: as §1
DU-145 [14] = assay: Metabolic stability in human DU145 cells assessed as sodium ((2R,3S,4R,5R)-5-(4-amino-7H-pyrrolo[2,3-d]pyrimidin-7-yl)-3,4-dihydroxytetrahydrofuran-2-yl)methyl hydrogentriphosphate-NTP formation per million of cells at 10 uM after 6 hrs by LC/MS/MS analysis; assay type: ADME, cell-based; settings: du-145, 6 h; summary of the method: as §1
DU-145 [15] = assay: Metabolic stability in human DU145 cells assessed as nucleoside formation per million of cells at 10 uM after 24 hrs by LC/MS/MS analysis; assay type: ADME, cell-based; settings: du-145, 24 h; summary of the method: as §1
DU-145 [16] = assay: Metabolic stability in human DU145 cells assessed as sodium ((2R,3S,4R,5R)-5-(4-amino-7H-pyrrolo[2,3-d]pyrimidin-7-yl)-3,4-dihydroxytetrahydrofuran-2-yl)methyl hydrogenphosphate-NMP formation per million of cells at 10 uM after 24 hrs by LC/MS/MS analysis; assay type: ADME, cell-based; settings: du-145, 24 h; summary of the method: as §1
DU-145 [17] = assay: Metabolic stability in human DU145 cells assessed as sodium ((2R,3S,4R,5R)-5-(4-amino-7H-pyrrolo[2,3-d]pyrimidin-7-yl)-3,4-dihydroxytetrahydrofuran-2-yl)methyl hydrogentriphosphate-NTP formation per million of cells at 10 uM after 24 hrs by LC/MS/MS analysis; assay type: ADME, cell-based; settings: du-145, 24 h; summary of the method: as §1
A549 = assay: Cytostatic activity against human A549 cells after 5 days by SRB assay; assay type: functional; settings: A549, 120 h
Summary of the method: (§2)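 Cells seeded per line density, overnight at 37 °C; day-zero plate TCA-fixed. 5-fold serial dilutions added, 5-day incubation; TCA fixation, 0.057% SRB in 1% acetic acid 30 min, dye dissolved in 10 mM Tris pH 10.5, A500. Growth relative to day-zero and untreated; GIC50 from sigmoidal dose–response fit; mean of two independent experiments.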

NCI-H23 = assay: Cytostatic activity against human NCI-H23 cells after 5 days by SRB assay; assay type: functional; settings: NCI-H23, 120 h; summary of the method: as §2
DU-145 [18] = assay: Cytostatic activity against human DU145 cells after 5 days by SRB assay; assay type: functional; settings: DU-145, 120 h; summary of the method: as §2
PC-3 [19] = assay: Cytostatic activity against human PC3 cells after 5 days by SRB assay; assay type: functional; settings: PC-3, 120 h; summary of the method: as §2
HCT-116 [20] = assay: Cytostatic activity against human HCT116 cells after 5 days by SRB assay; assay type: functional; settings: HCT-116, 120 h; summary of the method: as §2
HCT-15 = assay: Cytostatic activity against human HCT15 cells after 5 days by SRB assay; assay type: functional; settings: HCT-15, 120 h; summary of the method: as §2
[21] = Cytostatic activity against human Hs578 cells after 5 days by SRB assay; assay type: functional; settings: Hs578, 120 h; summary of the method: as §2
BT-549 [22] = assay: Cytostatic activity against human BT549 cells after 5 days by SRB assay; assay type: functional; settings: BT-549, 120 h; summary of the method: as §2
MT4 = assay: Cytostatic activity against human MT4 cells after 5 days by SRB assay; assay type: functional; settings: MT4, 120 h
HL-60 = assay: Cytotoxicity against human HL60 cells after 3 days by XTT assay; assay type: functional, cell-based; settings: HL-60, 72 h
Summary of the method: (§3)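 Suspension-grown cell lines, 3-day compound incubation; viability read by XTT metabolic assay; IC50 averaged from four independent experiments.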

[23] = Cytotoxicity against human HeLaS3 cells after 3 days by XTT assay; assay type: functional, cell-based; settings: HeLa S3, 72 h; summary of the method: as §3
CCRF-CEM = assay: Cytotoxicity against human CCRF-CEM cells after 3 days by XTT assay; assay type: functional, cell-based; settings: 72 h; summary of the method: as §3
Adenosine kinase = Adenosine kinase (Homo sapiens, UniProt P55263); assay: Inhibition of human ADK using [3H]-adenosine by scintillation counting
Chain of Adenosine kinase (P55263 whole entry): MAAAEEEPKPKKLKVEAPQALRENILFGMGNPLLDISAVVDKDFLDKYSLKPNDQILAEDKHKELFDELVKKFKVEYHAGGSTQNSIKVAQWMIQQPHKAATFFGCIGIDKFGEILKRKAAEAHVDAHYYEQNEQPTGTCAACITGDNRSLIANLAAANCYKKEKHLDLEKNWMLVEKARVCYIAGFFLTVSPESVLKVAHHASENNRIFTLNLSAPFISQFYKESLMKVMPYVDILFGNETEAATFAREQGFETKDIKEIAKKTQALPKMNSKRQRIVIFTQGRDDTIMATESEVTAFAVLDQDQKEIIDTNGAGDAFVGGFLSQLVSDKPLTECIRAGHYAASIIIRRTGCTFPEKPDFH

Nc1ncnc2c1ccn2[C@@H]1O[C@H](COP(=O)(O)OP(=O)(O)OP(=O)(O)O)[C@@H](O)[C@H]1O [TUBERCIDIN TRIPHOSPHATE]
IC50 [1]: 93 µM

Nc1nc(Cl)nc2c1ncn2[C@H]1C[C@H](O)[C@@H](CO)O1 [CLADRIBINE]
IC50 (K562 [2]): 7.69 µM
IC50 (K562 [3]): 170 nM
IC50 (BV-173): 0.8 nM
IC50 [4]: 352 nM
IC50 (L1210): 393 nM
IC50 (EL4): 848 nM
IC50 (MCF7): 2350 nM
IC50 (BT-549 [5]): 123 nM
IC50 (MDA-MB-231): > 10 µM
IC50 (SK-N-AS): > 10 µM
IC50 [6]: > 10 µM
IC50 (C6): 9.07 µM
IC50 (HT-29): 9.44 µM
IC50 (HCT-116 [7]): 9.43 µM
IC50 (CT26): 131 nM
IC50 (PC-3 [8]): 8.28 µM
IC50 (LNCaP): > 10 µM
IC50 [9]: > 10 µM
IC50 [10]: 165 nM
IC50 (HeLa): > 10 µM
IC50 (SK-OV-3): > 10 µM
IC50 (SK-MEL-2): > 10 µM
IC50 (HPAC): 9.32 µM
IC50 [11]: 285 nM
IC50 (BJ): > 10 µM

Nc1ncnc2c1c(-c1ccco1)cn2[C@@H]1O[C@H](COP(=O)(O)OP(=O)(O)OP(=O)(O)O)[C@@H](O)[C@H]1O
IC50 [1]: 148 µM

Nc1ncnc2c1c(-c1ccccc1)cn2[C@@H]1O[C@H](CO)[C@@H](O)[C@H]1O
Stability (DU-145 [12]): 32.91 pmol
Stability (DU-145 [13]): 6.23 pmol
Stability (DU-145 [14]): 0.13 pmol
Stability (DU-145 [15]): 68.8 pmol
Stability (DU-145 [16]): 6.68 pmol
Stability (DU-145 [17]): 0.27 pmol
GI50 (A549): > 20 µM
GI50 (NCI-H23): > 20 µM
GI50 (DU-145 [18]): > 20 µM
GI50 (PC-3 [19]): > 20 µM
GI50 (HCT-116 [20]): > 20 µM
GI50 (HCT-15): > 20 µM
GI50 [21]: > 20 µM
GI50 (BT-549 [22]): > 20 µM
GI50 (MT4): > 20 µM
IC50 (HL-60): > 10 µM
IC50 [23]: > 10 µM
IC50 (CCRF-CEM): > 10 µM
IC50 (Adenosine kinase): > 5 µM
